The results in this text go back to ChEMBL document CHEMBL1152325, “Antioxidant and anticholinesterase activity evaluation of ent-kaurane diterpenoids from Sideritis arguta” (J Nat Prod, 2009).

The subject of assay [1] is Radical scavenging activity. The assay is described as follows: Antioxidant activity assessed as DPPH radical scavenging activity. It counts as functional. Summed up: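 DPPH free-radical scavenging by the Blois method on extracts and diterpenoids. Tested at four concentrations in triplicate analyses, given as mean ± SD. Results expressed as IC50 (µg/mL).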
Background: The DPPH test is a chemical assay of radical scavenging.

For the next assay, the target named is Acetylcholinesterase (Homo sapiens, UniProt P22303). The assay is described as follows: Inhibition of AChE by spectrophotometry.
A further assay addresses Cholinesterase (Homo sapiens, UniProt P06276). The assay is described as follows: Inhibition of BChE by spectrophotometry.
Assay [2] is described as follows: Antioxidant activity against beta-carotene and linoleic acid assessed as inhibition of bleaching of beta-carotene. The assay is classed as functional. Summed up: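 β-Carotene–linoleic acid model system on extracts and isolated diterpenoids. Bleaching inhibition was measured at four concentrations in triplicate, reported as mean ± SD. IC50 in µg/mL.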
A short description of assay [3]: Antioxidant activity assessed as superoxide radical scavenging activity by phenazin methosulphate-NADH-NBT assay. It counts as functional. Summed up:
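Superoxide-anion scavenging by the NADH-PMS-NBT method after Liu et al. Extracts and diterpenoids were tested at four concentrations in triplicate, as mean ± SD. IC50 reported in µg/mL.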

Chain of Cholinesterase (P06276 whole entry): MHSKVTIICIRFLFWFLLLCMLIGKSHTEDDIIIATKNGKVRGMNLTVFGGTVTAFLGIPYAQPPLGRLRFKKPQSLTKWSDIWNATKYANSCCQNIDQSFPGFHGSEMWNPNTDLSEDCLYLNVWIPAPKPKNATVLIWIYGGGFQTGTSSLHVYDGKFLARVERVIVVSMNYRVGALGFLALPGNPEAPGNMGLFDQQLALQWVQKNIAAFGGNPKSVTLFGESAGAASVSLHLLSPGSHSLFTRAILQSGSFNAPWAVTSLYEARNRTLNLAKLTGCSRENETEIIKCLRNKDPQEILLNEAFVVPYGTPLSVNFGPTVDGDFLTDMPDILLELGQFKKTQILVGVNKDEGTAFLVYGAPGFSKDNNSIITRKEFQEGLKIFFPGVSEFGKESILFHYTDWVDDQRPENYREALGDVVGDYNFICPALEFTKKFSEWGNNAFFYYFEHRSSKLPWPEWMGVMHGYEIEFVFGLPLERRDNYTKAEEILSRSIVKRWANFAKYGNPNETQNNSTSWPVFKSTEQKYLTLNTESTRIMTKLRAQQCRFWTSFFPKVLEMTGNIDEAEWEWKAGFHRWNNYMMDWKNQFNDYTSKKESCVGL
Chain of Acetylcholinesterase (P22303 whole entry): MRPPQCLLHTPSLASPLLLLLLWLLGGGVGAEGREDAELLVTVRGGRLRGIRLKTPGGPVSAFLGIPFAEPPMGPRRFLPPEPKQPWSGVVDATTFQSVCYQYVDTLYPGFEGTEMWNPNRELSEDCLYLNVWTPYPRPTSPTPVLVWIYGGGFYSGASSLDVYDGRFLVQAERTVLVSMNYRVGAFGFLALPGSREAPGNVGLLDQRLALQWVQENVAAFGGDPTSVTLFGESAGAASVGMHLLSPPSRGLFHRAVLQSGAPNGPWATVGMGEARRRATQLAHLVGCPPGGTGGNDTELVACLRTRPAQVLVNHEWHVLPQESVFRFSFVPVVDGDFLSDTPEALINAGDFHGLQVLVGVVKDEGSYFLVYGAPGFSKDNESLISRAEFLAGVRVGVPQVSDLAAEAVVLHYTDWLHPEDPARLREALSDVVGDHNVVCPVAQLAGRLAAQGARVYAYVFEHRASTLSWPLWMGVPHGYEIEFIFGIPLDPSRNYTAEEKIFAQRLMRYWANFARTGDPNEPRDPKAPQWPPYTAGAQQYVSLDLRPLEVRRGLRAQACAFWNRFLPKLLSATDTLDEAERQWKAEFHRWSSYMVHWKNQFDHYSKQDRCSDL

On to `C=C1C[C@]23C[C@H]1CC[C@H]2[C@]1(C)CCC[C@](C)(CO)[C@@H]1C[C@@H]3O`, for which the IC50 entry in assay [1] was “Not Active”; on Acetylcholinesterase (read-out: IC50) it was 22.8 µM; against Cholinesterase, 21.1 µM; in assay [2] it was 43.1 µg/mL; in assay [3], “Not Active”.
For the compound `Cc1c(C)c2c(c(C)c1O)CC[C@@](C)(CCC[C@H](C)CCC[C@H](C)CCCC(C)C)O2` [ALPHA-TOCOPHEROL], the 50% inhibitory concentration (IC50) was determined as 12.26 µg/mL in assay [1] and 2.1 µg/mL in assay [2].
`COc1ccc(O)c(C(C)(C)C)c1.COc1ccc(O)cc1C(C)(C)C` [BUTYLATED HYDROXYANISOLE]: the IC50 came out at 5.88 µg/mL in assay [1], 1.5 µg/mL in assay [2] and 27.1 µM in assay [3] (read-out: IC50).
As for `Cc1cc(C(C)(C)C)c(O)c(C(C)(C)C)c1` [BUTYLATED HYDROXYTOLUENE], the IC50 in assay [1] was found to be 66.73 µg/mL; in assay [2], 1.3 µg/mL.
For the compound `CC(=O)OC[C@@]1(C)CCC[C@]2(C)[C@H]1C[C@H](OC(C)=O)[C@@]13C[C@@H](CC[C@@H]21)[C@](C)(O)C3` [DIACETYLDISTANOL], the half-maximal inhibitory concentration (IC50) in assay [1] (read-out: IC50) is more than 200 µM; at Acetylcholinesterase, “Not Active”; at Cholinesterase, 176 µM; in assay [2] (read-out: IC50), more than 200 µM; in assay [3] (read-out: IC50) it was more than 200 µM.
Regarding `C=C1[C@@H]2CC[C@H]3[C@]4(C)CCC[C@](C)(CO)[C@@H]4C[C@H](O)[C@]3(C2)[C@@H]1O` [EUBOTRIOL], the IC50 in assay [1] (read-out: IC50) was more than 200 µM; against Acetylcholinesterase it was “Not Active”; against Cholinesterase it was 98.1 µM; in assay [2] (read-out: IC50), more than 200 µM; in assay [3] (read-out: IC50) it was more than 200 µM.
For the compound `C[C@]1(CO)CCC[C@]2(C)[C@H]1C[C@H](O)[C@@]13C[C@@H](CC[C@@H]21)[C@]1(C)O[C@@H]13` [SIDEROXOL], the IC50 in assay [1] (read-out: IC50) is more than 200 µM; at Acetylcholinesterase (read-out: IC50), 14.5 µM; against Cholinesterase it was 25 µM; in assay [2] (read-out: IC50) it was more than 200 µM; in assay [3] (read-out: IC50), more than 200 µM.
EUBOL: the IC50 in assay [1] (read-out: IC50) was more than 200 µM; against Acetylcholinesterase, “Not Active”; against Cholinesterase, 23.2 µM; in assay [2] (read-out: IC50) it was more than 200 µM; in assay [3] (read-out: IC50), more than 200 µM.
Regarding “ent-7alpha-acetoxy-15alpha,18-dihydroxykaur-16-ene”, the IC50 (in assay [1] (read-out: IC50); on Acetylcholinesterase (read-out: IC50); on Cholinesterase; in assay [2] (read-out: IC50); in assay [3] (read-out: IC50)) was more than 200 µM in each case.

A word on the IC50: it is the concentration needed to halve the response being measured.
